These results are taken from ChEMBL document CHEMBL3244363, “Studies on biologically active halogenated compounds. 1. Synthesis and central nervous system depressant activity of 2-(fluoromethyl)-3-aryl-4(3H)-quinazolinone derivatives” (J Med Chem, 1979).

The nature of data set [1]: Acute toxicity in ip dosed ddk mouse assessed as lethality after 72 hrs. The format is organism-based. The note with it: in vivo.
Data set [2] relates to Mus musculus. Nature of the data set: Induction of CNS depressant activity in ip dosed ddk mouse after 30 mins by rotating rod test. The format is functional. Conditions: Central nervous system, 0.5 h. The procedure, abridged: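 Compound was given ip to groups of six mice as a suspension in CMC solution. At 30 min each mouse was set on a rotating rod (3.5 cm diameter, 14 rpm) for 1 min. ED50 was estimated from the number of mice falling off the rod twice during the test.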

In data set [3] the test system is Mus musculus. Nature of the data set: Induction of CNS depressant activity in ip dosed ddk mouse assessed as loss of righting reflex activity over 20 secs. The format is functional. The note with it: Central nervous system. The essentials: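 Groups of six mice received compound ip as a suspension in CMC solution. Each mouse was laid on its back at 15, 30, 60, 90 and 120 min. The reflex was scored as lost if the animal stayed supine over 20 s. ED50 was estimated from the number of mice losing the reflex.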

The test system of data set [4] is Mus musculus. Nature of the data set: Induction of CNS depressant activity in ip dosed ddk mouse assessed as protection against maximal electroshock-induced tonic hind limb extensor seizures administered 30 mins prior to electroshock challenge. The format is functional. The note with it: Central nervous system. The essentials:
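Six mice per group were dosed ip with compound suspended in CMC solution. After 30 min, a 25 mA alternating current was delivered through corneal electrodes for 0.15 s. ED50 was estimated from the number of mice protected against the tonic hind limb extensor component.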

The test system of data set [5] is Mus musculus. The experiment in a line: Induction of CNS depressant activity in ip dosed ddk mouse assessed as protection against pentylenetetrazole-induced tonic extensive convulsions administered 30 mins prior to pentylenetetrazole challenge. The format is functional. Conditions: Central nervous system. The essentials: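 In groups of six mice, compound was injected ip as a suspension in CMC solution. Pentylenetetrazole 125 mg/kg was given sc 30 min later. ED50 was estimated from the number of mice protected against death from tonic extensive convulsions within 1 h of the convulsant.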

Data set [6] concerns Mus musculus. The experiment in a line: Induction of CNS depressant activity in ip dosed ddk mouse assessed as excitation incidence during loss of righting reflex activity over 20 secs. The format is functional, organism-based. The note with it: Central nervous system.

Activity calls are given as the source filed them. The calls are words filed in the database; no cut-off is given here.

Turning to `CC(=O)Nc1ccc2nc(CF)n(-c3ccccc3C)c(=O)c2c1`, in data set [1], the MTD at 72 h was at least 300 mg/kg. The ED50 – broadly, the dose at which the effect has come halfway, by size or by number of responders – in data set [2] is over 150 mg/kg; in data set [3], over 150 mg/kg; in data set [4] it was over 150 mg/kg; in data set [5], 75.2 mg/kg.
Turning to `Cc1ccccc1-n1c(C)nc2ccccc2c1=O` [METHAQUALONE], the LD50 – broadly, the dose at which mortality reaches 50% – at 72 h in data set [1] was 542 mg/kg. Further, the ED50 turned out to be 33.7 mg/kg in data set [2], 31.6 mg/kg in data set [3], 35.2 mg/kg in data set [4] and 36.7 mg/kg in data set [5].
For the molecule `Cc1cc(Cl)ccc1-n1c(CF)nc2cccc(Cl)c2c1=O`, the MTD at 72 h in data set [1] was at least 300 mg/kg. Moreover, the ED50 was over 150 mg/kg in data set [2], over 150 mg/kg in data set [3], over 150 mg/kg in data set [4] and 88.4 mg/kg in data set [5].
For the molecule `Cc1cc(Cl)ccc1-n1c(CF)nc2ccccc2c1=O`, the LD50 at 72 h in data set [1] is 432 mg/kg. In addition, the ED50 in data set [3] was determined as 18.7 mg/kg; in data set [4], 14.1 mg/kg; in data set [5], 16.3 mg/kg. For the same molecule, the result in data set [6] was Active.
Consider `O=c1c2ccccc2nc(CF)n1-c1ccccc1`, for which the MTD at 72 h in data set [1] is at least 300 mg/kg. The median effective dose (ED50) in data set [2] amounted to 98 mg/kg; in data set [3] it was 130 mg/kg; in data set [4], 116 mg/kg; in data set [5], 95.3 mg/kg.
For the molecule `Cc1c(Cl)cccc1-n1c(CF)nc2ccccc2c1=O`, the LD50 at 72 h in data set [1] came to 1560 mg/kg. In addition, the 50% effective dose (ED50) in data set [2] is 15 mg/kg; in data set [3], 18.4 mg/kg; in data set [4] it was 15 mg/kg; in data set [5], 16.1 mg/kg.
For `Cc1ccccc1-n1c(CF)nc2ccc(N)cc2c1=O` [AFLOQUALONE], the LD50 at 72 h in data set [1] was determined as 315 mg/kg. Besides, the median effective dose (ED50) was found to be 15.6 mg/kg in data set [2], 35.1 mg/kg in data set [3], 13.3 mg/kg in data set [4] and 5.4 mg/kg in data set [5].
Consider `Cc1ccccc1-n1c(CF)nc2ccccc2c1=O`, for which the LD50 at 72 h in data set [1] was 710 mg/kg. The ED50 in data set [2] amounted to 35.1 mg/kg; in data set [3] it was 19.9 mg/kg; in data set [4], 25.2 mg/kg; in data set [5], 26.6 mg/kg.
On to `Cc1ccccc1-n1c(CF)nc2ccc([N+](=O)[O-])cc2c1=O`, for which, in data set [1], the MTD at 72 h was at least 300 mg/kg. Besides, the 50% effective dose (ED50) in data set [2], in data set [3], in data set [4] and in data set [5] was over 150 mg/kg throughout.
Turning to `O=c1c2ccccc2nc(CF)n1-c1ccc(Cl)cc1Cl`, in data set [1], the MTD at 72 h came out at 100 mg/kg. For the same molecule, the ED50 is 18.7 mg/kg in data set [3], 8.1 mg/kg in data set [4] and 16.3 mg/kg in data set [5]. In addition, the result in data set [6] was Active.
As for `Cc1ccccc1-n1c(CF)nc2ccc(Cl)cc2c1=O`, the MTD at 72 h in data set [1] was at least 300 mg/kg. Moreover, the ED50 in data set [2], in data set [3], in data set [4] and in data set [5] was over 150 mg/kg each time.
For the molecule `Cc1ccccc1-n1c(C)nc2ccc(N)cc2c1=O`, the ED50 in data set [2] was found to be 27.9 mg/kg; in data set [3] it was 28.1 mg/kg; in data set [4] it was 25.4 mg/kg; in data set [5], 8.1 mg/kg.
As to `Cc1ccccc1-n1c(CF)nc2cccc(Cl)c2c1=O`, the MTD at 72 h in data set [1] is at least 300 mg/kg. The ED50 in data set [2] stood at 37.6 mg/kg; in data set [3] it was 95.7 mg/kg; in data set [4], 40.3 mg/kg; in data set [5], 34.9 mg/kg.
